Key:
Format in all cases: functional
NCI-H460 = assay: Cytotoxicity against human NCI-H460 cells assessed as cell growth at 100 uM after 48 hrs by sulforhodamine B assay; conditions: NCI-H460, 48 h, read-out: Activity
Procedure, shortened: (§1)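 Primary one-dose screen on a three-line panel (MCF7 breast, NCI-H460 lung, SF-268 CNS) at 10^-4 M. Cells were preincubated 24–48 h before a single addition of the agent, followed by 48 h incubation. Endpoint was SRB protein staining, reported as percent growth versus untreated controls.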

MCF7 [1] = assay: Cytotoxicity against human MCF7 cells assessed as cell growth at 100 uM after 48 hrs by sulforhodamine B assay; conditions: MCF7, 48 h, read-out: Activity; procedure, shortened: as §1
SF-268 = assay: Cytotoxicity against human SF268 cells assessed as cell growth at 100 uM after 48 hrs by sulforhodamine B assay; conditions: SF-268, 48 h, read-out: Activity; procedure, shortened: as §1
HCT-116 = assay: Growth inhibition of human HCT116 cells after 48 hrs by sulforhodamine B assay; conditions: HCT-116, 48 h
Procedure, shortened: (§2)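 Five-concentration assay in about 60 human tumour lines, using 10-fold dilutions from 10^-4 to 10^-8 M with 48 h continuous exposure and an SRB protein endpoint. Percent growth at each level comes from time-zero, untreated-control and treated absorbances. GI50 is 50% lower net protein increase than control. Values beyond the tested range are given as greater or less than the extreme concentration.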

MDA-MB-231 = assay: Growth inhibition of human MDA-MB-231 cells after 48 hrs by sulforhodamine B assay; conditions: MDA-MB-231, 48 h; for TGI: read-out: pTGI (converted); procedure, shortened: as §2
U-251 = assay: Growth inhibition of human U251 cells after 48 hrs by sulforhodamine B assay; conditions: U-251, 48 h; for TGI: read-out: pTGI (converted); procedure, shortened: as §2
NCI-H23 = assay: Growth inhibition of human NCI-H23 cells after 48 hrs by sulforhodamine B assay; conditions: NCI-H23, 48 h; procedure, shortened: as §2
OVCAR-3 = assay: Growth inhibition of human OVCAR-3 cells after 48 hrs by sulforhodamine B assay; conditions: OVCAR-3, 48 h; procedure, shortened: as §2
MCF7 [2] = assay: Growth inhibition of human MCF7 cells after 48 hrs by sulforhodamine B assay; conditions: MCF7, 48 h; procedure, shortened: as §2
CCRF-CEM = assay: Growth inhibition of human CCRF-CEM cells after 48 hrs by sulforhodamine B assay; procedure, shortened: as §2
HOP-92 = assay: Growth inhibition of human HOP92 cells after 48 hrs by sulforhodamine B assay; conditions: HOP-92, 48 h; procedure, shortened: as §2
NCI-H226 = assay: Growth inhibition of human NCI-H226 cells after 48 hrs by sulforhodamine B assay; conditions: NCI-H226, 48 h; procedure, shortened: as §2
[3] = Growth inhibition of human 786-O cells after 48 hrs by sulforhodamine B assay; conditions: 786-0, 48 h; procedure, shortened: as §2
[4] = Growth inhibition of human Hs 578T cells after 48 hrs by sulforhodamine B assay; procedure, shortened: as §2
SR = assay: Growth inhibition of human SR cells after 48 hrs by sulforhodamine B assay; procedure, shortened: as §2
SK-OV-3 = assay: Growth inhibition of human SKOV3 cells after 48 hrs by sulforhodamine B assay; conditions: SK-OV-3, 48 h; procedure, shortened: as §2
SF-295 = assay: Growth inhibition of human SF295 cells after 48 hrs by sulforhodamine B assay; conditions: SF-295, 48 h; procedure, shortened: as §2
SNB-75 = assay: Growth inhibition of human SNB75 cells after 48 hrs by sulforhodamine B assay; conditions: SNB-75, 48 h; procedure, shortened: as §2
[5] = read-out: pLC50 (the source's name) (converted)

In the case of `COc1ccc(/C=C2/NC(=O)N(CC(=O)Nc3cccc(C(F)(F)F)c3)C2=O)cc1`, the growth at 100 µM (NCI-H460) is reported as 44%, the growth at 100 µM (MCF7 [1]) is reported as 64% and the growth at 100 µM (SF-268) is reported as 65%. For the same molecule, the GI50 (HCT-116) was 30.2 µM, the LC50 (HCT-116) was over 100 µM and the TGI (HCT-116; read-out: pTGI (converted)) was over 100 µM. For the same molecule, the GI50 (MDA-MB-231) was 23.4 µM, the LC50 (MDA-MB-231) was over 100 µM and the TGI (MDA-MB-231) was 58.9 µM. It also gave a GI50 (U-251) of 25.7 µM, an LC50 (U-251) of over 100 µM and a TGI (U-251) of 69.2 µM. For the same molecule, the GI50 (NCI-H23) was 26.3 µM, the LC50 (NCI-H23) was over 100 µM and the TGI (NCI-H23; read-out: pTGI (converted)) was 89.1 µM. It also gave a GI50 (OVCAR-3) of 30.9 µM, a CC50 (OVCAR-3; [5]) of over 100 µM and a TGI (OVCAR-3; read-out: pTGI (converted)) of 95.5 µM. It also gave a GI50 (MCF7 [2]) of 2820 nM, a CC50 (MCF7 [2]; [5]) of over 100 µM and a TGI (MCF7 [2]; read-out: pTGI) of over 100 µM.
With `COc1ccc(/C=C2/NC(=O)N(CC(=O)Nc3cc(C(F)(F)F)ccc3Cl)C2=O)cc1` the GI50 (CCRF-CEM) was 21.9 µM, the LC50 (CCRF-CEM) was over 100 µM and the TGI (CCRF-CEM; read-out: pTGI (converted)) was over 100 µM. For the same molecule, the GI50 (HOP-92) was 6.03 µM, the LC50 (HOP-92) was 69.2 µM and the TGI (HOP-92; read-out: pTGI (converted)) was 24 µM. The GI50 (NCI-H226) was 26.3 µM, the CC50 (NCI-H226; [5]) was over 100 µM and the TGI (NCI-H226; read-out: pTGI (converted)) was over 100 µM. The GI50 [3] was 21.9 µM, the CC50 [3, 5] was over 100 µM and the TGI ([3]; read-out: pTGI (converted)) was over 100 µM. The GI50 (MDA-MB-231) was 15.8 µM, the LC50 (MDA-MB-231) was over 100 µM and the TGI (MDA-MB-231) was over 100 µM. The GI50 [4] was 18.6 µM, the CC50 [4, 5] was over 100 µM and the TGI ([4]; read-out: pTGI (converted)) was 91.2 µM. The GI50 (SR) was 7.24 µM, the LC50 (SR) was 49 µM and the TGI (SR; read-out: pTGI (converted)) was 20 µM. For the same molecule, the GI50 (U-251) was 9.33 µM, the LC50 (U-251) was over 100 µM and the TGI (U-251) was 63.1 µM. The GI50 (SK-OV-3) was 19.5 µM, the LC50 (SK-OV-3) was over 100 µM and the TGI (SK-OV-3; read-out: pTGI (converted)) was 81.3 µM. For the same molecule, the GI50 (SF-295) was 30.9 µM, the CC50 (SF-295; [5]) was over 100 µM and the TGI (SF-295; read-out: pTGI) was over 100 µM. It also gave a GI50 (SNB-75) of 2690 nM, a CC50 (SNB-75; [5]) of over 100 µM and a TGI (SNB-75; read-out: pTGI (converted)) of 16.6 µM.

Source: ChEMBL document CHEMBL1153575, “Synthesis and in vitro anticancer activity of 2,4-azolidinedione-acetic acids derivatives” (2009)
